Here are results for 27 compounds from ChEMBL document CHEMBL1149485, “Structure-activity relationships of uridine 5'-diphosphate analogues at the human P2Y6 receptor” (J Med Chem, 2006).

pEC50: −log10 of the molar value. The source made the active and inactive calls. The rule behind the calls is not given here. Bounds are passed on as bounds.

What all share (type): functional, cell-based
Assay [1] concerns the target T1, P2Y purinoceptor 6 (Homo sapiens, UniProt Q15077). Kind of assay: Agonist activity at human recombinant P2Y6 receptor expressed in 1321N1 cells assessed as PLC-mediated [3H]IP production. The method in brief:
(§1)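 Stable 1321N1 astrocytoma line expressing human P2Y6, grown to confluence and labelled 12 h in serum-free, inositol-free DMEM with 0.4 μCi myo-[3H]inositol. Agonists were added in Hepes pH 7.3 with LiCl for 20 min at 37 °C. The reaction was stopped with ice-cold 50 mM formic acid, neutralised with NH4OH, and [3H]inositol phosphates separated on Dowex AG 1-X8. EC50 came from four-parameter logistic fits; ratio to UDP EC50. Triplicates, ≥3 experiments.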

The target in assay [2] is T2, P2Y purinoceptor 2 (Homo sapiens, UniProt P41231). Kind of assay: Agonist activity at human recombinant P2Y2 receptor expressed in 1321N1 cells assessed as PLC-mediated [3H]IP production relative to UTP.
T2 sequence (P41231 whole entry): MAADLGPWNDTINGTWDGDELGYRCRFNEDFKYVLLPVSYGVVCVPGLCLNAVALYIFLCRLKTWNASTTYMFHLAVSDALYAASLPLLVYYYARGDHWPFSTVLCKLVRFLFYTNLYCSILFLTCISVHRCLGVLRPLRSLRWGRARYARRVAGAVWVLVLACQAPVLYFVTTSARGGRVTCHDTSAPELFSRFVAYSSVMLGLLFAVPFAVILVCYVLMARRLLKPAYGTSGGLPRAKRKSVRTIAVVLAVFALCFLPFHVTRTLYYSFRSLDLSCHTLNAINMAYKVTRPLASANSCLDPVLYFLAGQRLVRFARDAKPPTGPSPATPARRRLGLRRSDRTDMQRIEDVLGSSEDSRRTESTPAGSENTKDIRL
The target of assay [3] is T1, P2Y purinoceptor 6. Kind of assay: Agonist activity at human recombinant P2Y6 receptor expressed in 1321N1 cells assessed as PLC-mediated [3H]IP production relative to UDP. The method in brief:
as §1

The target in assay [4] is T3, P2Y purinoceptor 4 (Homo sapiens, UniProt P51582). Kind of assay: Agonist activity at human recombinant P2Y4 receptor expressed in 1321N1 cells assessed as PLC-mediated [3H]IP production relative to UTP.
T3 sequence (P51582 whole entry): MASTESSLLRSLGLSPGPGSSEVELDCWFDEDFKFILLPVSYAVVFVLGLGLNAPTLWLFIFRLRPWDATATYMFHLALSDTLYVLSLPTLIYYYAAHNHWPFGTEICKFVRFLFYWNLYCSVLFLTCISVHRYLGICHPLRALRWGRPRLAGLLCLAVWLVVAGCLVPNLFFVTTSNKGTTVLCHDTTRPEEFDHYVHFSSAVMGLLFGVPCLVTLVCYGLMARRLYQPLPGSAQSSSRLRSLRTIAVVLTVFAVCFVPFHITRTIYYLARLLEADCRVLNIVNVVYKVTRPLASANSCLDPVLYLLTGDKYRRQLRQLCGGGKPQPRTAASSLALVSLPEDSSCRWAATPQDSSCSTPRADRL
In assay [5] the target is T1, P2Y purinoceptor 6. Description: Agonist activity at human recombinant P2Y6 receptor expressed in 1321N1 cells assessed as PLC-mediated [3H]IP production at 10 uM realtive to UDP. The method in brief: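 Human P2Y6 in 1321N1 cells prelabelled with myo-[3H]inositol, then exposed to agonist at 10 μM in Hepes pH 7.3 with LiCl for 20 min at 37 °C. [3H]inositol phosphates were isolated by Dowex anion exchange. Response is expressed as % of the effect of a maximally effective UDP concentration in the same experiment.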

Assay [6] addresses T3, P2Y purinoceptor 4. Kind of assay: Agonist activity at human recombinant P2Y4 receptor expressed in 1321N1 cells assessed as PLC-mediated [3H]IP production relative to UTP at 10 uM.
Assay [7] concerns the target T3, P2Y purinoceptor 4. Kind of assay: Agonist activity at human recombinant P2Y4 receptor expressed in 1321N1 cells assessed as PLC-mediated [3H]IP production.
In assay [8] the target is T2, P2Y purinoceptor 2. Description: Agonist activity at human recombinant P2Y2 receptor expressed in 1321N1 cells assessed as PLC-mediated [3H]IP production.

T1 sequence (Q15077 whole entry): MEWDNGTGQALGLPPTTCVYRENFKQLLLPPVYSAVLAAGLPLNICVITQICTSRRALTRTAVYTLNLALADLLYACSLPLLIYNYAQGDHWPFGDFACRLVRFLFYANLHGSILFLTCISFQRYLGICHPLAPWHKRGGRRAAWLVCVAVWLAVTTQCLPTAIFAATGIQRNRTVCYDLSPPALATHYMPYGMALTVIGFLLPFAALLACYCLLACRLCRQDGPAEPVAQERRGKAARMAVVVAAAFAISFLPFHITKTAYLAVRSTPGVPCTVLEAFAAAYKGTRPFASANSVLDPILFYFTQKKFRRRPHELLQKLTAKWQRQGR

As to `NC(=O)CSc1ccn([C@@H]2O[C@H](COP(=O)(O)OP(=O)(O)O)[C@@H](O)[C@H]2O)c(=O)n1`, the pEC50 at P2Y purinoceptor 6 [1] was 4.74.
On to `O=c1ccn([C@@H]2C3C[C@@]3(COP(=O)(O)OP(=O)(O)O)[C@@H](O)[C@H]2O)c(=O)[nH]1` (some centres undefined), for which the Ratio EC50 is 2 at P2Y purinoceptor 2 [2], over 7000 at P2Y purinoceptor 6 [3] and 1.7 on P2Y purinoceptor 4 [4].
Turning to `O=c1ccn([C@]23CC2[C@H](COP(=O)(O)OP(=O)(O)O)[C@@H](O)C3)c(=O)[nH]1` (some centres undefined), the pEC50 on P2Y purinoceptor 6 [1] was 6.64.
The same measure, in the same setting: as for `O=C(O)CSc1ccn([C@@H]2O[C@H](COP(=O)(O)OP(=O)(O)O)[C@@H](O)[C@H]2O)c(=O)n1`, the figure is 5.77.
Turning to `O=c1ccn([C@@H]2O[C@H](COP(=O)(O)OP(=O)(O)O)[C@@H](O)[C@@H]2F)c(=O)[nH]1`, the Ratio EC50 is 11 on P2Y purinoceptor 2 [2], 420 on P2Y purinoceptor 6 [3] and 7.1 at P2Y purinoceptor 4 [4]. Besides, at P2Y purinoceptor 6 [1], the pEC50 is 5.26.
Consider `O=c1ccn([C@@H]2O[C@H](COP(=O)(O)OP(=O)(O)OC[C@H]3O[C@@H](n4ccc(=O)[nH]c4=O)[C@H](O)[C@@H]3O)[C@@H](O)[C@H]2O)c(=O)[nH]1`, for which the pEC50 at P2Y purinoceptor 6 [1] is 5.64.
Consider `C=CCSc1ccn([C@@H]2O[C@H](COP(=O)(O)OP(=O)(O)O)[C@@H](O)[C@H]2O)c(=O)n1`, for which the pEC50 at P2Y purinoceptor 6 [1] was 6.25.
Take `CCSc1ccn([C@@H]2O[C@H](COP(=O)(O)OP(=O)(O)OC[C@H]3O[C@@H](n4ccc(SCC)nc4=O)[C@H](O)[C@@H]3O)[C@@H](O)[C@H]2O)c(=O)n1`: the Efficacy at P2Y purinoceptor 6 [5] was under 50%.
`CCSc1ccn([C@@H]2O[C@H](COP(=O)(O)OP(=O)(O)O)[C@@H](O)[C@H]2O)c(=O)n1`: on P2Y purinoceptor 6 [1], the pEC50 is 6.55.
Turning to `O=c1ccn([C@@H]2O[C@H](COP(=O)(O)OP(=O)(O)O)[C@@H](O)[C@H]2O)c(=O)[nH]1` [URIDINE_DIPHOSPHATE], the pEC50 at P2Y purinoceptor 6 [1] was 7.89.
With `N[C@@H]1[C@H](O)[C@@H](COP(=O)(O)OP(=O)(O)O)O[C@H]1n1ccc(=O)[nH]c1=O`, the Ratio EC50 at P2Y purinoceptor 2 [2] was 1.3; at P2Y purinoceptor 6 [3], 300; on P2Y purinoceptor 4 [4] it was 16. Besides, the pEC50 on P2Y purinoceptor 6 [1] was 5.41.
As to `Nc1ncnc2c1ncn2[C@@H]1O[C@H](COP(=O)(O)OP(=O)(O)O)[C@@H](O)[C@H]1O` [ADENOSINE DIPHOSPHATE], the Ratio EC50 on P2Y purinoceptor 2 [2] is 1.7; at P2Y purinoceptor 6 [3], over 7000. In addition, at P2Y purinoceptor 4 [6], the result was inactive. Moreover, on P2Y purinoceptor 6 [1], the pEC50 was 4.19.
On to `O=c1nc(SCc2ccccc2)ccn1[C@@H]1O[C@H](COP(=O)(O)OP(=O)(O)OC[C@H]2O[C@@H](n3ccc(SCc4ccccc4)nc3=O)[C@H](O)[C@@H]2O)[C@@H](O)[C@H]1O`, for which, on P2Y purinoceptor 6 [5], the Efficacy was under 50%.
On to `O=c1nc(SCc2ccccc2)ccn1[C@@H]1O[C@H](COP(=O)(O)OP(=O)(O)O)[C@@H](O)[C@H]1O`, for which the pEC50 at P2Y purinoceptor 6 [1] was 6.10.
As for `[N-]=[N+]=N[C@@H]1[C@H](O)[C@@H](COP(=O)(O)OP(=O)(O)O)O[C@H]1n1ccc(=O)[nH]c1=O`, the Ratio EC50 on P2Y purinoceptor 2 [2] was determined as 100; on P2Y purinoceptor 6 [3] it was 120; at P2Y purinoceptor 4 [4] it was 15. Also, at P2Y purinoceptor 6 [1], the pEC50 is 5.82.
Regarding `O=c1[nH]c(=O)n([C@@H]2O[C@H](COP(=O)(O)OP(=O)(O)O)[C@@H](O)[C@H]2O)cc1I`, the Ratio EC50 was determined as 17 on P2Y purinoceptor 2 [2], 1.1 at P2Y purinoceptor 6 [3] and 55 at P2Y purinoceptor 4 [4]. Besides, the pEC50 at P2Y purinoceptor 6 [1] is 7.82.
With `O=C(O)CCSc1ccn([C@@H]2O[C@H](COP(=O)(O)OP(=O)(O)O)[C@@H](O)[C@H]2O)c(=O)n1`, the pEC50 at P2Y purinoceptor 6 [1] was 5.96.
In the case of `CCCCCCSc1ccn([C@@H]2O[C@H](COP(=O)(O)OP(=O)(O)O)[C@@H](O)[C@H]2O)c(=O)n1`, the pEC50 at P2Y purinoceptor 6 [1] was 5.31.
As to `Nc1nc2c(ncn2[C@@H]2O[C@H](COP(=O)(O)OP(=O)(O)O)[C@@H](O)[C@H]2O)c(=O)[nH]1`, the Ratio EC50 stood at 54 on P2Y purinoceptor 2 [2], 500 at P2Y purinoceptor 6 [3] and 90 at P2Y purinoceptor 4 [4]. At P2Y purinoceptor 6 [1], the pEC50 was 4.35.
With `O=c1ccn([C@@H]2O[C@H](COP(=O)(O)OP(=O)(O)O)[C@@H](O)[C@H]2O)c(=S)[nH]1`, the values for the Ratio EC50 at P2Y purinoceptor 2 [2], on P2Y purinoceptor 6 [3] and at P2Y purinoceptor 4 [4] were 0.71, 4 and 4.8, respectively. Further, on P2Y purinoceptor 6 [1], the pEC50 was 7.22.
Take `CSc1ccn([C@@H]2O[C@H](COP(=O)(O)OP(=O)(O)O)[C@@H](O)[C@H]2O)c(=O)n1`: on P2Y purinoceptor 6 [1], the pEC50 is 5.64.
In the case of `O=C(O)CCCSc1ccn([C@@H]2O[C@H](COP(=O)(O)OP(=O)(O)O)[C@@H](O)[C@H]2O)c(=O)n1`, the pEC50 at P2Y purinoceptor 6 [1] is 5.06.
As to `O=c1ccn([C@@H]2O[C@H](COP(=O)(O)OP(=O)(O)O)C[C@H]2O)c(=O)[nH]1`, the Ratio EC50 came to 17 at P2Y purinoceptor 2 [2], 190 at P2Y purinoceptor 6 [3] and 42 at P2Y purinoceptor 4 [4]. Besides, the pEC50 on P2Y purinoceptor 4 [7] was 5.51; on P2Y purinoceptor 6 [1], 5.60; on P2Y purinoceptor 2 [8], 6.09.
`O=c1ccn([C@@H]2O[C@@]3(COP(=O)(O)OP(=O)(O)O)C[C@H]3[C@H]2O)c(=O)[nH]1`: at P2Y purinoceptor 6 [1], the pEC50 is 5.46.
As for `O=c1[nH]c(=S)ccn1[C@@H]1O[C@H](COP(=O)(O)OP(=O)(O)O)[C@@H](O)[C@H]1O`, the Ratio EC50 amounted to 0.53 at P2Y purinoceptor 2 [2], 6 at P2Y purinoceptor 6 [3] and 0.32 on P2Y purinoceptor 4 [4]. Further, the pEC50 at P2Y purinoceptor 6 [1] was 7.10.
As for `Cn1c(=O)ccn([C@@H]2O[C@H](COP(=O)(O)OP(=O)(O)O)[C@@H](O)[C@H]2O)c1=O`, the figures for the Ratio EC50 on P2Y purinoceptor 2 [2], at P2Y purinoceptor 6 [3] and on P2Y purinoceptor 4 [4] were 24, 250 and 47, respectively. Further, the pEC50 at P2Y purinoceptor 6 [1] is 5.48.
As to `Nc1ccn([C@@H]2O[C@H](COP(=O)(O)OP(=O)(O)O)[C@@H](O)[C@H]2O)c(=O)n1`, the Ratio EC50 stood at 110 at P2Y purinoceptor 2 [2] and 1000 on P2Y purinoceptor 6 [3]. For the same compound, on P2Y purinoceptor 4 [6], the result was inactive. Further, the pEC50 on P2Y purinoceptor 6 [1] was 4.06.

The pEC50 is −log10 of the EC50, conventionally taken in molar units.
